OX1R antag-1 = antagonists of human orexin 1 receptor (OX1R). inhibition, % at 6.6 µM. OX1R-expressing cells, FRET antagonist read-out. 330,000 tested, 1.8% active. AID 485270, 2010; in the data active = inhibition mostly above about 38%, no sharp cut-off; inactive = mostly below about 40%
GPR7 antag = GPR7 receptor antagonists, primary screen, cell-based, fluorescence, single concentration; 290,000 tested, 1.1% active; Neuropeptides B/W receptor type 1 (Homo sapiens), P48145; GPR7-expressing cells, fluorescence antagonist assay; inhibition, % at 4.4 µM; AID 1861, 2009; in the data active = inhibition above about 16%, passing the limit was not always enough;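 note: cells stimulated with the agonist NPW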
Target sequence (P48145 whole entry, looked up): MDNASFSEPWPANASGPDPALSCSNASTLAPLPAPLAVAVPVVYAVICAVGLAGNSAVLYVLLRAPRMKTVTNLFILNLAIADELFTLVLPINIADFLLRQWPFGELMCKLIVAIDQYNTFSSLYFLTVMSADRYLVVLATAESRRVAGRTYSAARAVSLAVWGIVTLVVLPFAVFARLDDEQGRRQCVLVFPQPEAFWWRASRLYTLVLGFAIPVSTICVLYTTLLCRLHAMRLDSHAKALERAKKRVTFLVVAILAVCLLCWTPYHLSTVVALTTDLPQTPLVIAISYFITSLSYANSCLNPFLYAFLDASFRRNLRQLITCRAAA
TAAR1 ag = human TAAR1 agonists, primary screen, Fluo-8 calcium fluorescence, CHO RD-HGA16 cells; vehicle wells 0%, saturating PEA agonist 100%; activation, % at 3 µM; 360,000 tested, 0.99% active; AID 624467, 2012;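 active = activation above the mean activation of all test compounds in the run plus 3 SD, cut at about 38% in these data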
Target sequence (Q96RJ0 whole entry, looked up): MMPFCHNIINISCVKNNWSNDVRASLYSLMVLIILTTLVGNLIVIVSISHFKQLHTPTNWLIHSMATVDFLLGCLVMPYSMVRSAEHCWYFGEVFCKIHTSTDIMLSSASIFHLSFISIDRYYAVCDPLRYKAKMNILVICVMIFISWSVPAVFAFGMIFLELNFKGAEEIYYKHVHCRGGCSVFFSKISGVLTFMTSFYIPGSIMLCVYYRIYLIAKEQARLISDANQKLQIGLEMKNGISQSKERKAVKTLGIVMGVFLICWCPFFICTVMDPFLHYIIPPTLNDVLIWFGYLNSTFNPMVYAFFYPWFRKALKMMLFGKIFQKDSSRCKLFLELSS
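Test system: RD-HGA16 (CHO) cells co-expressing Gα16 and hTAAR1; dosing: one-point dosing at 3 µM (nominal); timing: 17-24 h seeding, 75 min 37 °C dye, 30 min RT; signal: kinetic Fluo-8 calcium fluorescence; read-out basis: % activation relative to PEA EC100 response; controls: DMSO and PEA EC100; replicates: n 1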
CHO parental Ca = ATP-evoked calcium signal inhibitors, parental CHO, primary screen, counter-screen for OX1R antagonist project, cell-based, fluorescence, Fluo-8 calcium dye; inhibition, % at 5.6 µM; parental CHO-K1, ATP-induced calcium, Fluo-8 fluorescence; 330,000 tested, 0.63% active; AID 463079, 2010;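 active = inhibition above that plate's mean sample inhibition plus 3 SD, cut at about 26% in these data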
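Material: Parental CHO cells | Reagent: ATP | Compound dosing: Single nominal dose of 5.6 µM per compound | Detection: Intracellular calcium via Fluo-8 no-wash fluorescent dye | Read-out: % inhibition of ATP-induced calcium mobilization | Benchmarks: Low control ATP plus DMSO, high control DMSO only | Replicates: Singlicate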
TAAR1 antag = human TAAR1 antagonists, primary screen, Fluo-8 calcium fluorescence, CHO RD-HGA16 cells | antagonist | AID 624466, 2012 | 360,000 tested, 1.5% active | inhibition, % at 3 µM;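 active = inhibition above a per-plate cutoff, the mean inhibition of test compounds on that plate plus 3 SD, cut at about 49% in these data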
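test system = CHO RD-HGA16 cells bearing hTAAR1 | replication = singlicate | controls = DMSO-only wells and EC80 β-PEA-stimulated wells | reagent = EC80 β-phenethylamine stimulus | read-out basis = percent inhibition of PEA-evoked calcium signal, max/basal emission ratio | schedule = seeding 17-24 h prior, 75-min 37 °C, 30-min RT dye loading | signal = kinetic Fluo-8 calcium fluorescence measurement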
OX1R antag-2 = OX1R (HCRTR1) antagonists, primary screen, fluorescence, CHO/OX1R cells, Fluo-8 calcium, orexin A | Orexin/Hypocretin receptor type 1 (Homo sapiens), O43613 | Fluo-8 calcium fluorescence | inhibition, % at 5 µM | 330,000 tested, 0.43% active;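 active = inhibition above its plate's threshold, mean inhibition of all tested compounds on the plate plus 3 SD, cut at about 37% in these data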
Hits are given with their value; . = inactive; / = no result given. In the library only some 4.5% were active in any assay of this set; here they are far more common.

SMILES | OX1R antag-1 | GPR7 antag | TAAR1 ag | CHO parental Ca | TAAR1 antag | OX1R antag-2
CCCOc1ccc(C(=O)Nc2cccnc2)cc1 | . | . | . | . | . | .
COc1ccc(NC(=O)C2=CC(c3ccc(C)cc3)=NS(=O)(=O)N2C)cc1OC | . | . | . | . | . | .
Cn1c(=O)c(C(=O)COC(=O)c2cc(C3CC3)nc3ccccc23)c(N)n(Cc2ccccc2)c1=O | . | . | . | . | . | .
CN(C)Cc1c(O)ccc2cc(-c3nc4ccccc4n3C)c(=O)oc12 | 43 | . | . | . | . | .
O=C(O)CCc1ccc(-c2cccs2)n1CCC(=O)O | . | . | . | . | . | .
COc1ccc2c3c(cccc13)N(C)N=C2C | 66 | . | . | . | . | .
O=c1c2c(nc3nc(NCc4cccc5ccccc45)[nH]n13)CCC2 | . | . | . | . | . | .
CC(C)CSc1nnc2c(n1)[nH]c1ccccc12 | . | . | . | . | . | .
Cc1cc(S(=O)(=O)Nc2ccc(C(=O)NCC3(N(C)C)CCCCC3)cc2)ccc1F | . | / | . | . | . | .
CCNC(=O)COC(=O)CNC(=O)c1cc(Cl)cc([N+](=O)[O-])c1 | 41 | . | . | . | . | .
CCCN1C[C@@H](C)[C@@H](OC)CN(C)C(=O)c2ccc(NC(=O)c3cccc(F)c3)cc2OC[C@H]1C | / | / | . | / | . | /
COc1ccc(C(CNC(=O)c2cccc(NS(=O)(=O)c3ccccc3)c2)N(C)C)cc1 (centres undefined) | . | . | . | . | . | .
CC(CNC(=O)c1cc(COc2ccc3ncccc3c2)on1)c1ccccc1 (centres undefined) | 57 | . | . | 58 | . | .
O=C(NC1CC1)c1cccc2c1C(=O)c1ccc(N3CCC(Cc4ccccc4)CC3)cc1S2(=O)=O | . | / | 46 | . | 78 | .
CCn1c(SCc2nc3scc(-c4ccccc4)c3c(=O)[nH]2)nnc1-c1cccs1 | 56.1 | . | . | . | . | .
CC(NC(=O)/C(C#N)=C/c1ccc(Cl)c([N+](=O)[O-])c1)c1ccccc1 (centres undefined) | . | . | 39 | . | . | .
COc1ccc(N2CCN(C(=O)CSc3nc4ccccc4c(=O)[nH]3)CC2)cc1 | . | . | . | . | . | .
CCC(Sc1nncn1C)C(=O)Nc1cc(C)on1 (centres undefined) | . | . | . | . | . | .
CN(C)C(CNc1ccc(S(C)(=O)=O)cc1[N+](=O)[O-])Cc1ccccc1 (centres undefined) | 43 | . | . | . | . | .
Cc1cc(C(=O)CSc2nc(N)cc(=O)[nH]2)c(C)n1-c1ccc(OC(F)F)cc1 | . | . | . | 38 | . | .
Cc1ccccc1C(=O)Nc1ccccc1C(=O)NCc1ccccc1 | . | . | . | . | 49 | .
Cc1ccc(Cl)cc1N1CCN(Cc2nnnn2Cc2ccco2)CC1 | . | . | . | . | . | .
O=C1CC(C(=O)O)C(c2ccccc2)c2ccccc21 (centres undefined) | / | / | . | / | . | /
Cc1ccnc(Nc2nc(-c3c(C)nc4sccn34)cs2)c1 | 55 | . | . | . | . | .
Cn1c(N)c(C(=O)COC(=O)C2(c3ccc(F)cc3)CCCC2)c(=O)n(C)c1=O | . | . | . | . | 64.7 | .
SMILES | OX1R antag-1 | GPR7 antag | TAAR1 ag | CHO parental Ca | TAAR1 antag | OX1R antag-2
Cc1nn(-c2ccccc2)c(C)c1NC(=O)COC(=O)c1ccc(S(=O)(=O)C(F)F)cc1 | . | / | . | . | 48.6 | .
O=C(Nc1ccc2c(c1)OCO2)c1cc(-c2cccc(O)c2)on1 | . | . | . | . | . | .
Cn1ncc([N+](=O)[O-])c1C(=O)N/N=C/c1cccc([N+](=O)[O-])c1 | 54 | . | . | . | . | .
Cc1ccc(C(=O)Nc2ncc([N+](=O)[O-])s2)cc1 | 54 | . | . | . | . | .
COCCNC(=O)C(c1ccc(C)o1)N(Cc1ccc(OC)cc1)C(=O)Cn1nnc2ccccc21 (centres undefined) | . | . | 41 | . | . | .
Cc1ccc(C(=O)N2c3ccccc3Sc3ccccc32)cc1 | / | / | . | / | . | /
NC(=O)c1ncn([C@@H]2O[C@H](C(=O)N[C@H](Cc3ccccc3)C(=O)O)[C@@H](O)[C@H]2O)n1 | / | / | . | / | . | /
Cc1ccc(Cl)cc1N1CCN(C(=O)C2CCN(S(=O)(=O)c3c(C)nn(C)c3C)CC2)CC1 | . | . | . | 35 | 77 | .
CCn1c(C)nc2cc(C(=O)N/N=C(\C)c3ccccc3O)ccc21 | . | . | . | . | . | .
Cc1noc(C)c1C(=O)N(C)Cc1ccccc1 | . | . | . | . | . | .
COCOCCn1cc(CN2CCS(=O)(=O)N(Cc3ccc(-c4ccc(Cl)c(Cl)c4)cc3)C(C)C2=O)nn1 (centres undefined) | / | / | . | / | 59 | /
C[C@H](NC(=O)OCc1ccccc1)C(=O)N[C@@H](Cc1c[nH]c2ccccc12)C(=O)O | . | / | . | . | . | .
CCOC(=O)C1=C(Cc2ccc(F)cc2)C(=O)c2ccccc2C1=O | . | . | . | . | 52 | .
CC(Sc1nnc(COc2ccc(Cl)cc2)n1Cc1ccco1)C(=O)N1CCNC1=O (centres undefined) | . | / | . | . | . | .
CCCCNC(=O)C1(C)CCN1C(=O)c1ccc(F)cc1Cl (centres undefined) | / | / | . | / | . | /
COc1ccccc1NS(=O)(=O)c1cccc(NC(=O)CCNC(=O)c2ccccc2OC)c1 | . | / | . | . | 57.4 | .
NC(=O)Cc1nc(-c2ccc(F)cc2)cs1 | . | . | . | . | . | .
CC(C)c1ccc(OCc2ccc(C(=O)NN3CCN(C)CC3)o2)cc1 | . | . | . | . | . | .
CC1CN(C(=O)COc2coc(CN3CCc4ccccc4C3)cc2=O)CC(C)O1 (centres undefined) | . | / | . | . | . | .
COc1ccc2oc(=N)c(C(=O)Nc3ccccc3)cc2c1 | 76 | . | . | . | . | .
CSc1nc(C)cc(OCCNS(=O)(=O)c2ccc(C)cc2)n1 | 39.0 | . | . | . | . | .
COc1ccccc1C(=O)Nc1nc2ccc(S(C)(=O)=O)cc2s1 | 41 | . | . | . | . | .
COc1ccc(OC)c(N(CC(=O)NCCSCc2ccc(C)cc2)S(C)(=O)=O)c1 | . | . | . | . | . | .

Assay outcomes from PubChem BioAssay.
